Reference: publication PMC8556866 (Bioorganic Chemistry, 2021)

What was measured:
[1] = target: T1, SARS-CoV-2 Mpro (Severe acute respiratory syndrome coronavirus 2, UniProt P0DTD1); test: biochemical; conditions: read-out: %Inhibition @0.3 μM
[2] = target: T1, SARS-CoV-2 Mpro; test: HPLC assay for inhibition of Mpro; format: biochemical; conditions: 0.3 μM compound, Mpro 0.2 μM; about 70% hydrolysis with Mpro alone
[3] = test system: SARS-CoV-2 virus; format: cell-based; conditions: read-out: IC50 of inhibition of SARS-CoV-2 viral replication
[4] = test system: intracellular reactive oxygen species (ROS) in HPAepiC cells; test: Intracellular ROS measurement with DCFH-DA after H2O2; format: cell-based; conditions: 50 μM H2O2 in HPAepiC cells; 10 μM ebselen/EBs, NAC 10 mM
How it was run: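 HPAepiC cells were cultured 24 h in 35-mm dishes, exposed to 50 μM H₂O₂ for 1 h and washed three times. They were then given 10 μM test compound for 24 h, with 10 mM NAC as positive control. Cells were loaded with 10 μM DCFH-DA for 30 min at 37 °C in the dark, washed with PBS and imaged confocally (Ex 488 nm, Em 520–570 nm). Relative fluorescence intensity was scored.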

[5] = test system: HPAepiC cells; test: ROS-induced cell death; format: cell-based; conditions: 50 μM H2O2 in HPAepiC cells; 10 μM ebselen/EBs, NAC 10 mM, 24 h
How it was run: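 HPAepiC cells were exposed to 50 μM H₂O₂ for 1 h, then washed three times with fresh medium. Medium with 10 μM test compound or 10 mM NAC was added for 24 h before cell death was assessed.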

[6] = target: T1, SARS-CoV-2 Mpro; format: binding

SMILES	inhibition at 0.3 µM [1] [%]	substrate hydrolysis [2] [%]	IC50 [3] [µM]	intracellular ROS level (DCFH-DA fluorescence) [4]	ROS induced cell death [5]	covalent binding to Mpro (peptide modified) [6]
O=c1c2ccccc2[se]n1-c1ccccc1 [Ebselen]	61.2 ± 0.76	30	24.6	dramatically decreased	dramatically decreased	identified to bind to ebselen
CC(=O)N[C@@H](CS)C(=O)O [NAC, N-Acetyl-L-cysteine]	–	–	–	scavenged the intracellular ROS	reversed the cytotoxicity induced by ROS	–
